Experimental data gathered from unrelated publications.
Protocols differ between the studies behind these lines.
Effect on: cell growth or viability

Compound | cell line | test | setting | endpoint | value
COc1cc(CN2CCc3cc(O)ccc3C2)cc(OC)c1OC | CNSSF-539 | SRB | – | GI50 | 36 nM
N#Cc1ccc2c(c1)C(=O)CCc1ccccc1C(=O)N2 | L6 | – | – | IC50 | 160000 nM
Nc1nc(Cl)nc2c1ncn2[C@H]1C[C@H](O)[C@@H](CO)O1 | GISTT1 | resazurin | 72 h | IC50 | > 1000 nM
CC(=O)Nc1cccc(-n2c(=O)n(C3CC3)c(=O)c3c(Nc4ccc(I)cc4F)n(C)c(=O)c(C)c32)c1 | SW1417 | resazurin | 6.25 nM, 72 h | viability | 71.8%
O=C1CCc2ccccc2C(=O)c2ccccc2N1 | L6 | – | – | IC50 | 230000 nM
CN(C)c1ccc(C(=C2C=CC(=[N+](C)C)C=C2)c2ccc(N(C)C)cc2)cc1 | GISTT1 | resazurin | 72 h | IC50 | 520 nM
COc1cc2c(cc1OS(N)(=O)=O)CCN(Cc1cc(Cl)c(OC)c(OC)c1)C2 | CNSSF-539 | SRB | – | GI50 | 19 nM
O=C1CCc2c(O)cccc2C(=O)Nc2ccccc21 | L6 | – | – | IC50 | 210000 nM
CN(C)CCCn1c2c(c3ccncc3c1=O)C(=O)c1ccccc1-2 | CNSSF-539 | SRB | – | GI50 | 708 nM
CC[C@@]1(O)C(=O)OCc2c1cc1n(c2=O)Cc2cc3ccccc3nc2-1 | CNSSF-539 | SRB | 48 h | GI50 | 10 nM
CCc1cc(CN2CCc3cc(OS(N)(=O)=O)c(OC)cc3C2)cc(CC)c1CC | CNSSF-539 | SRB | – | GI50 | 916 nM
CC[C@@]1(O)C(=O)OCc2c1cc1n(c2=O)Cc2cc3c(CN(C)C)c(O)ccc3nc2-1 | GISTT1 | resazurin | 72 h | IC50 | 80 nM
O=C1Nc2cc(F)cc(F)c2C(=O)CCc2ccccc21 | L6 | – | – | IC50 | 86000 nM
